# Reference: ChEMBL document CHEMBL1132257, “Apstatin analogue inhibitors of aminopeptidase P, a bradykinin-degrading enzyme” (J Med Chem, 1999)
# pIC50: −log10 of the molar value.
# Tests used:
# [1] = Inhibition against Aminopeptidase P from Escherichia coli.
# In short: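 Recombinant E. coli AP-P, preincubated with 0.73 mM MnCl2 (0.02 mM residual in assay). Hydrolysis of 0.5 mM Arg-Pro-Pro in 0.1 M Hepes pH 8.0 tracked by fluorescence of free arginine. IC50 by linear regression of rate vs log inhibitor concentration over 10 concentrations, triplicate each.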
# [2] = molecular target: T1, Xaa-Pro aminopeptidase 1 (Homo sapiens, UniProt Q9NQW7); assay: Inhibition against cytosolic Aminopeptidase P from human heart.
# In short: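 Human heart homogenate in 0.1 M potassium phosphate pH 6.8: the 40000g supernatant, or enzyme partly purified on TNB-thiol agarose with dithiothreitol elution and exchange into Hepes. Assayed with 0.5 mM Arg-Pro-Pro, 0.1 M Hepes pH 8.0; arginine measured by fluorescence. IC50 by linear regression, 10 concentrations in triplicate.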
# [3] = molecular target: T1, Xaa-Pro aminopeptidase 1; assay: Inhibition against Aminopeptidase P from human platelets.
# In short: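 Enzyme from human platelets: washed in PBS with prostacyclin, freeze-thawed, sonicated; the 43000g 2 h supernatant was used. Substrate 0.5 mM Arg-Pro-Pro, 0.1 M Hepes pH 8.0, fluorimetric arginine read-out. IC50 from triplicate rates at 10 concentrations, by linear regression of rate vs log concentration.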
# [4] = Inhibition against Aminopeptidase P from bovine.; format: single protein
# In short: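 Source was bovine lung membrane-bound enzyme purified to homogeneity. Substrate 0.5 mM Arg-Pro-Pro, 0.1 M Hepes pH 8.0, with fluorimetric detection of released arginine. IC50 by linear regression of rate vs log [inhibitor] (linear part), using 10 concentrations near a preliminary estimate, in triplicate.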
# [5] = molecular target: Xaa-Pro aminopeptidase 2 (Homo sapiens, UniProt O43895); assay: Inhibition against membrane bound human aminopeptidase P
# In short: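 Partially purified membrane-bound AP-P from human or cynomolgus lung, released from microsomes by phosphatidylinositol-specific phospholipase C and then centrifuged. Triplicate rates at 10 inhibitor levels; IC50 by linear regression of the linear part of the rate vs log concentration plot.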
# [6] = molecular target: T2, Xaa-Pro aminopeptidase 2 (Rattus norvegicus, UniProt Q99MA2); assay: Activity against membrane bound rat aminopeptidase P
# T2 sequence (Q99MA2 whole entry): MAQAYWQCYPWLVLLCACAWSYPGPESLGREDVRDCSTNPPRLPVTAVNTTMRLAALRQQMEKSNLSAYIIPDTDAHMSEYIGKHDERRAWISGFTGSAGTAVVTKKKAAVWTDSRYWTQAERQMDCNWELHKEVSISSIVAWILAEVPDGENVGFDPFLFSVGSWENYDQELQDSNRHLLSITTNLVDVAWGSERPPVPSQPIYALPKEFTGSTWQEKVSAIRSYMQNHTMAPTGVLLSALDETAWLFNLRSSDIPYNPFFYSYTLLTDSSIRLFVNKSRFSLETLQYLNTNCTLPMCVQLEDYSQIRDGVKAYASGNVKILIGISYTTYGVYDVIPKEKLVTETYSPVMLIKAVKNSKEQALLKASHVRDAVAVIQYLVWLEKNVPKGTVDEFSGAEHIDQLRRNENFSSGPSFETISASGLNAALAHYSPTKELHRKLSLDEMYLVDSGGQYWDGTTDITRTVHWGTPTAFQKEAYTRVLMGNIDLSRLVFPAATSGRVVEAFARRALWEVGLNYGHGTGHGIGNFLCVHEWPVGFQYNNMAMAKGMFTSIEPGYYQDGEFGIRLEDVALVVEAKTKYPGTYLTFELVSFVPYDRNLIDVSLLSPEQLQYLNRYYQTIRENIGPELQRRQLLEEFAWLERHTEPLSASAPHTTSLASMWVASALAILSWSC
# In short: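 Membrane-bound AP-P purified to homogeneity from rat lung; 0.5 mM Arg-Pro-Pro substrate in 0.1 M Hepes, pH 8.0; free arginine release read by fluorescence. IC50 from 10 inhibitor concentrations around an approximate value, each in triplicate, by linear regression of the linear portion of rate vs log inhibitor concentration.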
# T1 sequence (Q9NQW7 whole entry): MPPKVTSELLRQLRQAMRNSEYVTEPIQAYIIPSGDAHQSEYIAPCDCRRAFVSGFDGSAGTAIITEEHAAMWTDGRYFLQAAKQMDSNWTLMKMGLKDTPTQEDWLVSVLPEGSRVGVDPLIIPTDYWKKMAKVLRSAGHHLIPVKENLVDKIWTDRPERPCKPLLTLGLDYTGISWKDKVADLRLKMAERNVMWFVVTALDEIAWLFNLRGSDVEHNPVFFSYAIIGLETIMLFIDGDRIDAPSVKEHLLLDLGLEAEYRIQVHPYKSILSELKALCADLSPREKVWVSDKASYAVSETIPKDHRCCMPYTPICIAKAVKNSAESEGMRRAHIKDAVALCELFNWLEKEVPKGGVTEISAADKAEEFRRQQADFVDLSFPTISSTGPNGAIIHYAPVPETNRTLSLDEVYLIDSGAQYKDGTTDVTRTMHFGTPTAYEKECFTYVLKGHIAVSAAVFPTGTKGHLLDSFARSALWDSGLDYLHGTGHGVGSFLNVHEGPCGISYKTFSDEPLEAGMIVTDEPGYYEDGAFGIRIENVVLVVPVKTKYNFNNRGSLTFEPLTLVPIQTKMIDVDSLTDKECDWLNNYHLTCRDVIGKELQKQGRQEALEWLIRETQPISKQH
# Sequence of Xaa-Pro aminopeptidase 2 (Homo sapiens, UniProt O43895) (O43895 whole entry): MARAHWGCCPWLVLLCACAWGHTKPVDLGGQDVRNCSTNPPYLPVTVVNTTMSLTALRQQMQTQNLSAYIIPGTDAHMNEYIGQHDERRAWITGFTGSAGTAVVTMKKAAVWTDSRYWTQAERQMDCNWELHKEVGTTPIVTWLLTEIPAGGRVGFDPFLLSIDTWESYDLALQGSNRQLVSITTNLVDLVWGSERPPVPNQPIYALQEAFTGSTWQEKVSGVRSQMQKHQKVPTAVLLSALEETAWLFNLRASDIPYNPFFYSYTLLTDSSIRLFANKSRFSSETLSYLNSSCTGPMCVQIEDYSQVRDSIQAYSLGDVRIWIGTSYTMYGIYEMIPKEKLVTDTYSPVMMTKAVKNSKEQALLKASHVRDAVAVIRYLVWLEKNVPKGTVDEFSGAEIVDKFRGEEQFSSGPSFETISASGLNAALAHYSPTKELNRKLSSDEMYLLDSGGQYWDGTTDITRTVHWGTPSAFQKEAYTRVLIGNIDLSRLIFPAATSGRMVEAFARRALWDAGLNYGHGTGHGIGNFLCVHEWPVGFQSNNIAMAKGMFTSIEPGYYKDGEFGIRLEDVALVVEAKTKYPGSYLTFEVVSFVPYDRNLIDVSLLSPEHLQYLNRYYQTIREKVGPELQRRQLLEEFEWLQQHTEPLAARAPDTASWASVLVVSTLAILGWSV
pIC50 [1],pIC50 [2],pIC50 [3],pIC50 [4],pIC50 [5],pIC50 [6],Structure (SMILES)
5.05,4.68,4.74,5.03,–,–,C[C@H](NC(=O)[C@@H]1CCCN1C(=O)[C@@H]1CCCN1C(=O)[C@@H](O)[C@H](N)Cc1ccccc1)C(N)=O
4.39,4.09,–,4.47,–,–,C[C@H](NC(=O)[C@@H]1CCCN1C(=O)[C@@H]1CSCN1C(=O)[C@@H](O)[C@H](N)Cc1ccccc1)C(N)=O
3.80,< 2.70,< 2.70,< 2.70,–,–,C[C@H](NC(=O)[C@@H]1CCCN1C(=O)[C@@H]1C[C@@H](O)CN1C(=O)[C@@H](O)[C@H](N)Cc1ccccc1)C(N)=O
< 2.70,< 2.70,–,< 3.30,–,–,C[C@H](NC(=O)[C@@H]1CCCN1C(=O)C1CCCCC1C(=O)NO)C(N)=O (stereo in doubt; 15)
2.70,< 2.30,–,< 2.30,–,–,C[C@H](NC(=O)[C@@H]1CCCN1C(=O)C1CCCCC1C(=O)NO)C(N)=O (stereo in doubt; 16)
3.89,< 2.52,–,4.30,–,–,C[C@H](NC(=O)[C@@H]1CCCN1C(=O)C1CCCCC1C(=O)NO)C(N)=O (stereo in doubt; 14)
–,5.20,–,5.00,4.54,5.47,C[C@H](NC(=O)[C@@H]1CCCN1C(=O)C1CCCC1S)C(N)=O (stereo in doubt; 12)
4.80,4.35,3.60,2.89,–,–,NC(=O)[C@@H]1CCCN1C(=O)[C@@H]1CCCN1C(=O)[C@@H](O)[C@H](N)Cc1ccccc1
< 2.52,4.28,–,3.52,3.41,3.82,C[C@H](NC(=O)[C@@H]1CCCN1C(=O)C1CCCC1S)C(N)=O (stereo in doubt; 13)
